Consider four compounds from ChEMBL document CHEMBL2331302, “Selection of heptapeptides that bind helix 69 of bacterial 23S ribosomal RNA” (Bioorg Med Chem, 2013).

As a reminder, the pKd is the negative decadic logarithm of the Kd, by convention in mol/L.

pKd: −log10 of the molar value. Calls of active or inactive are those of the source. The rule behind the calls is not given here.

For assay [1], the system named is Escherichia coli. As to the kind of experiment: Selectivity ratio of Kd for Escherichia coli H69-UUU RNA to Kd for wild type Escherichia coli H69 RNA.
In assay [2] the test system is Escherichia coli. Nature of the assay: Ratio of apparent Kd for wild type Escherichia coli H69-UUU RNA at 4- charge state at pH 5.2 to apparent Kd for wild type Escherichia coli H69-UUU RNA at 4- charge state at pH 7. An outline of the steps:
(§1)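 The ratio compares apparent Kd for the 4− charge-state 1:1 complex from ESI-MS titrations at pH 5.2 and pH 7.0. Conditions: 150 mM ammonium acetate, 25% 2-propanol, 1–3 μM RNA, 0–120 μM amidated peptide, quadratic fit.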

Assay [3] concerns Escherichia coli. Nature of the assay: Selectivity ratio of apparent Kd for Escherichia coli A-site 16s rRNA at pH 7 to apparent Kd for wild type Escherichia coli H69 RNA at pH 7. An outline of the steps:
(§2)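 The ratio compares apparent Kd for each RNA with that for modified wild-type H69, both for 1:1 complexes from ESI-MS at pH 7.0. Conditions: 150 mM ammonium acetate, 25% 2-propanol, 1–3 μM RNA, 0–120 μM amidated peptide, fraction bound fitted by a quadratic equation.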

In assay [4] the test system is Escherichia coli. Nature of the assay: Selectivity ratio of apparent Kd for Escherichia coli H69-pseudouridineUpseudouridine RNA at 4- charge state at pH 7 to apparent Kd for wild type Escherichia coli H69 RNA at 4- charge state at pH 7.
A short description of assay [5]: Binding affinity to Escherichia coli A-site 16s rRNA at pH 7 after 30 mins by ESI-MS analysis. To be noted: read-out: Kd(app). An outline of the steps: (§3)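 ESI-MS titration of free amidated peptide (0–120 μM) with 1–3 μM RNA (50 μL) in 150 mM ammonium acetate, pH 7.0 or 5.2, 25% 2-propanol. Summed peak areas of complexes (1:1, 1:2, Na+/K+ adducts) over free plus complexed RNA give fraction bound, either per charge state (4−, 5−) or all states. Apparent Kd comes from a quadratic fit, three independent experiments.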

Assay [6] in a line: Binding affinity to Escherichia coli H69-UUU RNA at 4- charge state at pH 7 after 30 mins by ESI-MS analysis. The settings on record: read-out: Kd(app). A digest of the protocol: as §3
In assay [7] the test system is Escherichia coli. Nature of the assay: Selectivity ratio of apparent Kd for Escherichia coli helix 31 at pH 7 to apparent Kd for wild type Escherichia coli H69 RNA at pH 7. An outline of the steps: as §2
Assay [8] in a line: Binding affinity to Escherichia coli helix 31 at pH 7 after 30 mins by ESI-MS analysis. To be noted: read-out: Kd(app). An outline of the steps:
as §3

The subject of assay [9] is Escherichia coli. Nature of the assay: Selectivity ratio of apparent Kd for Escherichia coli H69-U2(pseudouridine) RNA at 4- charge state at pH 7 to apparent Kd for wild type Escherichia coli H69 RNA at 4- charge state at pH 7. A digest of the protocol: as §2
A short description of assay [10]: Binding affinity to Escherichia coli H69-U2(pseudouridine) RNA at 4- charge state at pH 7 after 30 mins by ESI-MS analysis. To be noted: read-out: Kd(app). An outline of the steps:
as §3

Assay [11] can be described thus: Binding affinity to wild type Escherichia coli H69 RNA at 4- charge state at pH 5.2 after 30 mins by ESI-MS analysis. To be noted: read-out: Kd(app). An outline of the steps: as §3
Assay [12] is described as follows: Binding affinity to Escherichia coli H69-2(pseudouridine)U RNA at 4- charge state at pH 7 after 30 mins by ESI-MS analysis. To be noted: read-out: Kd(app). A digest of the protocol: as §3
The nature of assay [13]: Binding affinity to Escherichia coli H69-pseudouridineUpseudouridine RNA at 4- charge state at pH 7 after 30 mins by ESI-MS analysis. To be noted: read-out: Kd(app). An outline of the steps:
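ESI-MS on a tandem quadrupole instrument: 1–3 μM RNA with 0–120 μM amidated peptide in 150 mM ammonium acetate, pH 7.0, 25% 2-propanol. Summed peak areas of free RNA and 1:1 complex (with Na+/K+ adducts) at the 4− charge state were used to get the fraction bound. Apparent Kd came from a quadratic-equation non-linear fit. Three independent experiments were run.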

The nature of assay [14]: Binding affinity to human H69 RNA at pH 7 after 30 mins by ESI-MS analysis. The settings on record: read-out: Kd(app). A digest of the protocol: as §3
Assay [15] is described as follows: Selectivity ratio of apparent Kd for human H69 RNA at pH 7 to apparent Kd for wild type Escherichia coli H69 RNA at pH 7. A digest of the protocol: as §2
The subject of assay [16] is Escherichia coli. As to the kind of experiment: Selectivity ratio of apparent Kd for Escherichia coli H69-UUU RNA at 4- charge state at pH 7 to apparent Kd for wild type Escherichia coli H69 RNA at 4- charge state at pH 7. An outline of the steps: as §2
Assay [17] is described as follows: Binding affinity to Escherichia coli H69-UUU RNA at 4- charge state at pH 5.2 after 30 mins by ESI-MS analysis. To be noted: read-out: Kd(app). An outline of the steps:
as §3

Assay [18] concerns Escherichia coli. Nature of the assay: Ratio of apparent Kd for wild type Escherichia coli H69 RNA at 4- charge state at pH 5.2 to apparent Kd for wild type Escherichia coli H69 RNA at 4- charge state at pH 7. An outline of the steps:
as §1

Assay [19] concerns Escherichia coli. Nature of the assay: Selectivity ratio of apparent Kd for Escherichia coli H69-2(pseudouridine)U RNA at 4- charge state at pH 7 to apparent Kd for wild type Escherichia coli H69 RNA at 4- charge state at pH 7. An outline of the steps:
as §2

The species named for assay [20] is Homo sapiens. Nature of the assay: Binding affinity to human 5'-fluorescein-tagged TAR RNA after 24 hrs by fluorescein-based bead assay. A digest of the protocol: (§4)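 TentaGel beads carrying peptide with a free N-terminus were blocked 3 h in SuperBlock (PBS, 0.05% Tween-20) and water-washed. About 10–12 beads were incubated with 15 μL of 1 μM 5′-fluorescein-labelled RNA in 10 mM HEPES for 24 h at 4 °C with shaking, repeated 4× with fresh RNA. Beads were water-washed and imaged by fluorescence microscopy. Peptide-free beads gave background.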

The species entered for assay [21] is Homo sapiens. Nature of the assay: Binding affinity to human 5'-fluorescein-tagged 18s RNA after 24 hrs by fluorescein-based bead assay. An outline of the steps: as §4
Assay [22] deals with Escherichia coli. Nature of the assay: Binding affinity to wild type Escherichia coli 5'-fluorescein-tagged H69 RNA after 24 hrs by fluorescein-based bead assay relative to control. A digest of the protocol:
as §4

The subject of assay [23] is Escherichia coli. Nature of the assay: Binding affinity to wild type Escherichia coli Qdot-labeled H69 RNA after 16 hrs by fluorescein-based bead assay. An outline of the steps:
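1 nM fluorescein-H69 was pre-incubated 1 h with 1 nM anti-fluorescein Qdot 655, then with beads for 16 h at 4 °C. Beads were washed, and red and green per-bead pixel intensities (1–255 scale) quantified against no-peptide beads.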

Turning to `NC[C@@H]1O[C@H](O[C@H]2[C@@H](O)[C@H](O[C@@H]3[C@@H](O)[C@H](N)C[C@H](N)[C@H]3O[C@H]3O[C@H](CO)[C@@H](O)[C@H](O)[C@H]3N)O[C@@H]2CO)[C@H](N)[C@@H](O)[C@@H]1O`, in the assay with Escherichia coli [1], the Selectivity ratio came to 2.
On to H-NQVANHQ-NH2, for which the Ratio in the assay with Escherichia coli [2] came out at 1.6; in the assay with Escherichia coli [18] it was 2.8. Further, the Selectivity ratio in the assay on Escherichia coli [3] worked out at 4; with Escherichia coli [4] it was 2.3; in the assay on Escherichia coli [7], 3; in the assay on Escherichia coli [9], 2.3; in assay [15], 4; in the assay with Escherichia coli [16] it was 1.6. For the same compound, the Selectivity ratio in the assay on Escherichia coli [19] worked out at 2.3. Also, the pKd in assay [5] was 4.31; in assay [6] it was 4.72; in [8] it was 4.48; in assay [10], 4.55; in assay [11] it was 4.47; in assay [12] it was 4.55. Further, the pKd is 4.55 in assay [13], 4.30 in assay [14] and 4.51 in assay [17].
For the compound H-NQVANHQ-OH, the outcome in the assay listed under Homo sapiens [20] and in the assay filed under Homo sapiens [21] was inactive. The result in the assay on Escherichia coli [22] and in the assay on Escherichia coli [23] was Active.
For the compound H-STYTSVS-OH, the result in the assay filed under Homo sapiens [20], in the assay with Escherichia coli [22] and in the assay with Escherichia coli [23] was Active.
